Data taken from ChEMBL document CHEMBL4513216, “Probing the Open Global Health Chemical Diversity Library for Multistage-Active Starting Points for Next-Generation Antimalarials” (ACS Infect Dis, 2020).

Test: Toxicity liver stage against HepG2, at 10uM
Assay type: cell-based
Design: test concentration 10 uM, cell line HepG2-A16-CD81EGFP
Conditions: human, HepG2-A16-CD81EGFP cells; read-out: INHIBITION
Method in brief: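 Uninfected HepG2-A16-CD81EGFP cells, 3 × 10^3 per well, 1536-well, plated on prespotted compound at 10 μM final, parasite-free screening media added to match infected plates; puromycin 10 μM positive, DMSO 0.5% negative; run in parallel with 48 h PbLuc assay at 37 °C, 5% CO2; viability by CellTiter-Glo luminescence, normalized to controls.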

Row | SMILES | cytotoxicity at 10 µM
1 | COCCn1c(-c2cccc(OC)c2)cnc1NC(=O)NCC(C)C | 11.4%
2 | Cn1cc(-c2nnc3sc(C4CCC4)nn23)cn1 | -13%
3 | CSCCC(Nc1nc(C)cc(C)n1)C(=O)NCC1CCOCC1 (stereo unspecified) | -3.45%
4 | COCCN(Cc1ccoc1)C(=O)c1ccc(Cl)s1 | 12.3%
5 | CCSc1ccccc1C(=O)N(CCOC)Cc1ccoc1 | 13.8%
6 | CCS(=O)(=O)NCc1nc(C)cc(N2CCCC2)n1 | -0.714%
7 | COc1ccc(C2CC(=O)Nc3nc(N4CCOCC4)sc32)cc1 (stereo unspecified) | 10.8%
8 | COCCNC(=O)c1cc(C2CC2)nc2onc(C3CCNC3)c12 (stereo unspecified) | 7.55%
9 | CS(=O)(=O)CCn1ccc(NC(=O)Cc2ccccc2Cl)n1 | 13.6%
10 | CCc1nc(C)c(C(C)N(C)CCOC)s1 (stereo unspecified) | -6.35%
11 | COC1CCN(CCNC(=O)NCC(C)c2cccc(C)c2)CC1 (stereo unspecified) | -4.47%
12 | CNC(=O)c1cccnc1N1CCN(C/C=C/c2ccccc2)CC1 | -9.23%
13 | CN(C)c1ccccc1CN1CCC(N2CCCC2=O)CC1 | 5.02%
14 | CC(=O)Nc1ccc(CNc2cccc(OCCF)c2)cc1 | -5.35%
15 | CC(NC(=O)CCc1nc(C(C)(C)C)no1)c1nnc2n1CCC2 (stereo unspecified) | 12%
16 | Cn1cc(N2CCC(NC(=O)c3ccccc3Cl)C2=O)cn1 (stereo unspecified) | 4.35%
17 | O=S1(=O)CCN(c2nc(C3CC3)ns2)CC1 | 2.37%
18 | CC(C)n1cc(CN2CCCN(C(=O)c3ccco3)CC2)cn1 | -2.27%
19 | O=C(N1CCC(Oc2ccncc2)C1)C1(c2cccc(F)c2)CC1 (stereo unspecified) | -6.52%
20 | Cc1nc2n(n1)CC(NCC(=O)NCCCOC(C)C)CC2 (stereo unspecified) | -5.03%
21 | CN(C(=O)CN1CCCC1c1cnn(C)c1)C1(C#N)CCCCC1 (stereo unspecified) | 1.41%
22 | COc1cccc(NC(=O)N(CCC(F)(F)F)C[C@H](O)CO)c1 | -9.48%
23 | Cc1ncc(CN(C)CC(O)c2ccc(Br)cc2)s1 (stereo unspecified) | 7.12%

Row | SMILES | cytotoxicity at 10 µM
24 | CCc1nc(C(=O)NCc2ccc(N3CCNC(=O)C3)c(F)c2)c[nH]1 | -7.12%
25 | COc1ccccc1OCC(=O)NS(=O)(=O)c1ccccc1F | -18%
26 | Cc1noc(C)c1CNC(=O)N1CCC(C(O)c2ccccc2)CC1 (stereo unspecified) | -9.41%
27 | COc1ccc(CCN2CCN(C(=O)c3scnc3C)CC2)cc1 | -8.31%
28 | CNC(=O)COc1ccc(CNCc2ccc(F)cc2F)cc1 | -8.6%
29 | CCCNc1ncc(CN2CCN(C)C(=O)C2C)cn1 (stereo unspecified) | 12.9%
30 | COc1ccc(F)cc1NC(=O)NCC1(C)COC1 | 6.26%
31 | O=C(N[C@@H]1CCNC[C@H]1O)c1ccc(F)c(F)c1 | 5.79%
32 | COCCN1CC(Nc2nc(C3CCCC3)nc3c2cnn3C)CC1=O (stereo unspecified) | -1.18%
33 | CC(C)(C)c1ncc(S(C)(=O)=O)c(C2CCCNC2)n1 (stereo unspecified) | -12.7%
34 | COc1cccc2ccc(CN3CCN(c4ccncc4)CC3)nc12 | -1.36%
35 | CN1CCC(N(CCc2ccccc2)C(=O)c2ccc(CO)cc2)CC1 | 1.63%
36 | CN(C)CC1CN(Cc2coc(-c3ccccc3Cl)n2)CCO1 (stereo unspecified) | -1.15%
37 | O=C(c1cnc(C2CC2)s1)N1CCCCC1Cn1cccn1 (stereo unspecified) | 2.43%
38 | COc1ccc(C)cc1CN1CCCC1Cn1nc(C)nc1C (stereo unspecified) | 6.57%
39 | CN(C)C(=O)CN1C[C@H]2CN(Cc3cccc(F)c3)C(=O)[C@H]2C1 | -79.5%
40 | Cn1nccc1C(=O)N1CC[C@]2(C[C@H](OCc3ccccn3)CO2)C1 | -80.6%
41 | COCC1CN(Cc2cnn(C)c2)Cc2nn(C)cc21 (stereo unspecified) | -82.8%
42 | O=C(c1ccsc1)N1CCC2(CC1)COCCN(Cc1ccncc1)C2 | -89.6%
43 | COCCN(C)C1COC2(CCN(Cc3ccccn3)CC2)C1 (stereo unspecified) | -73.4%
44 | CN(C)c1ncc2c(n1)C1(CCN(Cc3ccccc3)C1)COC2 (stereo unspecified) | -5.07%
45 | O=C1CO[C@@H]2CN(C3CCOCC3)C[C@H]2N1Cc1cccc(F)c1 | -77%
46 | CN1CCN(Cc2cn3c(n2)CN(C(=O)c2ccccn2)CC3)CC1 | -5.7%
